Biological target: Monoacylglycerol lipase ABHD6 (Mus musculus) (UniProt Q8R2Y0)
Experiment: oral in vivo ABHD6 inhibition in mouse liver, late-stage follow-up, in vivo study for DAGLb inhibitor project, gel-based competitive ABPP, fluorescence, powder samples (AID 624077)
Conditions: C57BL mice oral dosing, stronger effect = higher value
Summary of the method: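 Test system: C57BL mouse liver membranes, ABHD6 | Doses: Oral 10, 5, 1 mg/kg | Schedule: 4 h oral dose-to-liver-harvest, 30 min 37 °C probe labelling | Signal: SDS-PAGE followed by in-gel fluorescence scanning | Read-out basis: Percent ABHD6 inhibition from band integrated optical density versus vehicle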

[1] = measured here: ABHD6 inhibition at 1 mg/kg
[2] = measured here: ABHD6 inhibition at 5 mg/kg

Sequence of Monoacylglycerol lipase ABHD6 (Mus musculus) (Q8R2Y0 whole entry, looked up): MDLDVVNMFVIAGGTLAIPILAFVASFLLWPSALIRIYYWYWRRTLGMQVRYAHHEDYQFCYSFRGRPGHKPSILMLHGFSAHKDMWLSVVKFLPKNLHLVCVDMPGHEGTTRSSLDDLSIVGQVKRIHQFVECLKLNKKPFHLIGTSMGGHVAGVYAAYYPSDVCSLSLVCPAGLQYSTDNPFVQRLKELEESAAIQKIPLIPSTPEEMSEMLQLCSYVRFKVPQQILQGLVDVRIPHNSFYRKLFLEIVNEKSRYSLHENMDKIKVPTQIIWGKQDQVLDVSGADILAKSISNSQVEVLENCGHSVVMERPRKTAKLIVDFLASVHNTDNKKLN

`COc1ccccc1-c1ccc(-c2cn(C(=O)N3CCCCC3Cc3ccccc3)nn2)cc1` (centres undefined) was tested, and the inhibition was 100%, the inhibition [1] was 90% and the inhibition [2] was 100%.
Work on `COc1ccc(-c2ccc(-c3cn(C(=O)N4CCCCC4c4ccccc4)nn3)cc2)cc1` (centres undefined) yielded an inhibition of 100%, an inhibition [1] of 70% and an inhibition [2] of 80%.
For `O=C(N1CCCCC1Cc1ccccc1)n1cc(-c2ccc(-c3ccccc3)cc2)nn1` (centres undefined), the inhibition was 100%, the inhibition [1] was 100% and the inhibition [2] was 100%.

From PubChem BioAssay AID624077 (The Scripps Research Institute Molecular Screening Center, 2012)
